These results are taken from ChEMBL document CHEMBL1156856, “Design, synthesis, and biological evaluation of novel estradiol-bisphosphonate conjugates as bone-specific estrogens” (Bioorg Med Chem, 2010).

The structures appear in SMILES notation. The source made the active and inactive calls. No cut-off for these calls is given here.

In assay [1] the test system is Rattus norvegicus. The assay is described as follows: Estrogenic activity in uterus of ovariectomized Sprague-Dawley rat assessed as increase in uterus weight at 0.1 mg/kg, iv administered three times per week for 4 weeks on the first, second, and fifth days. The class given is functional, organism-based. On the set-up: dose 0.1 mg/kg. The gist of the method: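 Female SD rats, 7 weeks old on arrival, were housed 4 weeks, weight-matched into groups, and bilaterally ovariectomized, with sham-operated controls. Conjugate was given iv at 0.1 mg/kg the day after surgery in 1% carboxymethyl cellulose plus 1% citrate buffer. Uterine weight was the read-out.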

For assay [2], the system named is Rattus norvegicus. Put plainly: Estrogenic activity in bone of ovariectomized Sprague-Dawley rat assessed as increase in bone mass at 0.1 mg/kg, iv administered three times per week for 4 weeks on the first, second, and fifth days. The class given is functional, organism-based. Set-up: dose 0.1 mg/kg. The gist of the method: (§1)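 Female SD rats, 7 weeks old on arrival, were housed 4 weeks and assigned to groups matched for mean body weight. All except sham controls were bilaterally ovariectomized. The next day they received conjugate at 0.1 mg/kg iv in 1% carboxymethyl cellulose plus 1% citrate buffer. Bone effect was read as secondary-spongiosa bone volume of the left tibia and ash weight of the right femur.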

In assay [3] the test system is Rattus norvegicus. The assay is described as follows: Estrogenic activity in bone of ovariectomized Sprague-Dawley rat assessed as increase in bone mass at 0.1 mg/kg, iv administered three times per week for 4 weeks on the first, second, and fifth days co-administered with antiestrogen fulvaestrant. The class given is functional, organism-based. Set-up: dose 0.1 mg/kg. The method, boiled down:
as §1

The subject of assay [4] is Rattus norvegicus. Put plainly: Bisphosphonate activity in ovariectomized Sprague-Dawley rat assessed as suppression of Ca2+ ion release from bone at 0.1 mg/kg, iv administered three times per week for 4 weeks on the first, second, and fifth days. The format is functional, organism-based. On the set-up: dose 0.1 mg/kg. The gist of the method:
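In rats, bisphosphonate activity was measured as suppression of PTHrp-induced Ca2+ ion release from bone.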

In assay [5] the target is T1, Estrogen receptor (Rattus norvegicus) (UniProt P06211).
T1 sequence (whole entry): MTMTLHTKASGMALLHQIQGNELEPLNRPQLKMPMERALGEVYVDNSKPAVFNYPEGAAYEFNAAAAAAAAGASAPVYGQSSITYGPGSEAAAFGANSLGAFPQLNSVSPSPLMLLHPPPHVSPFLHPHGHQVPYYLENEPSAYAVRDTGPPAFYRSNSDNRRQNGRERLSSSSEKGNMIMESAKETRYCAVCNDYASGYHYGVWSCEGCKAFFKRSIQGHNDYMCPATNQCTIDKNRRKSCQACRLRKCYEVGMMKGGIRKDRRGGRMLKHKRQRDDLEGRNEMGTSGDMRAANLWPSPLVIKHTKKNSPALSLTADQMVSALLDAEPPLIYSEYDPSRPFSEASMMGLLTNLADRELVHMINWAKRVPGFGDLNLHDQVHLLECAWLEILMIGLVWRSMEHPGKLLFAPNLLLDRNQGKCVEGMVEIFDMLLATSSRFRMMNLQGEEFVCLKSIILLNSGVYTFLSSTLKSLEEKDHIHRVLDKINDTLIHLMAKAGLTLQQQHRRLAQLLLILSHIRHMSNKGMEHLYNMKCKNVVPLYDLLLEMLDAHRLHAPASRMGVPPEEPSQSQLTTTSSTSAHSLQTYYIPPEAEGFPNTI
Put plainly: Ratio of binding affinity of compound to estradiol at rat uterus estrogen receptor by competitive binding assay.

With `C[C@]12CC[C@@H]3c4ccc(O)cc4CC[C@H]3[C@@H]1CC[C@@H]2OC(=O)CC(=O)NC(P(=O)(O)O)P(=O)(O)O`, the result in the assay with Rattus norvegicus [1] was inactive.
In the case of `CC(C)(C(=O)NC(P(=O)(O)O)P(=O)(O)O)C(=O)O[C@H]1CC[C@H]2[C@@H]3CCc4cc(O)ccc4[C@H]3CC[C@]12C`, the outcome with Rattus norvegicus [1] was inactive.
Turning to `C[C@]12CC[C@@H]3c4ccc(O)cc4CC[C@H]3[C@@H]1CC[C@@H]2OC(=O)CCNC(=O)NC(P(=O)(O)O)P(=O)(O)O`, the result in the assay on Rattus norvegicus [1] was inactive.
Consider `C[C@]12CC[C@@H]3c4ccc(O)cc4CC[C@H]3[C@@H]1CC[C@@H]2OC(=O)c1ccccc1C(=O)NC(P(=O)(O)O)P(=O)(O)O`, for which the result in the assay with Rattus norvegicus [1] was inactive.
Consider `C[C@]12CC[C@@H]3c4ccc(O)cc4CC[C@H]3[C@@H]1CC[C@@H]2O`, for which the outcome in the assay on Rattus norvegicus [2] and in the assay on Rattus norvegicus [1] was Active.
For the molecule `C[C@]12CC[C@@H]3c4ccc(OC(=O)NCCC(=O)NC(P(=O)(O)O)P(=O)(O)O)cc4CC[C@H]3[C@@H]1CC[C@@H]2O`, the outcome in the assay on Rattus norvegicus [3], in the assay on Rattus norvegicus [1] and in the assay on Rattus norvegicus [4] was inactive. Further, in the assay with Rattus norvegicus [2], the outcome was Active. In assay [5], the Ratio was determined as 2000.
As for `C[C@]12CC[C@@H]3c4ccc(OC(=O)CC(=O)NC(P(=O)(O)O)P(=O)(O)O)cc4CC[C@H]3[C@@H]1CC[C@@H]2O`, in the assay on Rattus norvegicus [1], the result was inactive.
